The source made the active and inactive calls. The rule behind the calls is not given here.
Assays:
[1] = target: T1, Casein kinase I isoform alpha/delta (Homo sapiens) (UniProt P48730+P48729); experiment: Inhibition of CK1alpha/CK1delta in human U2OS cells co-expressing Bmal1-dLuc assessed as modulation circadian clock by measuring drug level causing 5 hrs circadian period lengthening measured every 100 mins by luminescence assay; type: cell-based
Method in brief: (§1)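 Bmal1-dLuc U2OS cells seeded at 2000 per well and grown 2 days in DMEM/10% FBS. Explant medium with 1 mM luciferin, 10 mM HEPES and 2% B27 (pH 7.2) added, with compounds at 8 μM to 1 nM (3-fold dilutions, final 0.7% DMSO). Luminescence read every 100 min. Period obtained by curve fitting, excluding the first 20 h. Value is the concentration giving the stated lengthening; mean of at least two independent determinations.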

[2] = target: T1, Casein kinase I isoform alpha/delta (Homo sapiens); experiment: Inhibition of CK1alpha/CK1delta in human U2OS cells co-expressing Bmal1-dLuc assessed as modulation circadian clock by measuring drug level causing 1 hr circadian period lengthening measured every 100 mins by luminescence assay; type: cell-based; method in brief: as §1
[3] = target: T2, Casein kinase I isoform alpha (Homo sapiens, UniProt P48729); experiment: Inhibition of recombinant full length human GST-tagged CK1apha expressed in baculovirus using peptide as substrate after 3 hrs by kinase-glo luminescent assay
Method in brief: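 Reaction held 1 ng/μL CKIα and 50 μM CKI peptide substrate in CKI buffer (40 mM Tris, 10 mM MgCl2, 0.5 mM DTT, 0.1 mg/mL BSA, pH 7.5). Final 5% DMSO from compound. Started with ATP (final 5 μM). Ran 3 h at 30 °C, then Kinase-Glo reagent added and luminescence recorded.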
Target sequence in this assay (P48729 whole entry, canonical isoform): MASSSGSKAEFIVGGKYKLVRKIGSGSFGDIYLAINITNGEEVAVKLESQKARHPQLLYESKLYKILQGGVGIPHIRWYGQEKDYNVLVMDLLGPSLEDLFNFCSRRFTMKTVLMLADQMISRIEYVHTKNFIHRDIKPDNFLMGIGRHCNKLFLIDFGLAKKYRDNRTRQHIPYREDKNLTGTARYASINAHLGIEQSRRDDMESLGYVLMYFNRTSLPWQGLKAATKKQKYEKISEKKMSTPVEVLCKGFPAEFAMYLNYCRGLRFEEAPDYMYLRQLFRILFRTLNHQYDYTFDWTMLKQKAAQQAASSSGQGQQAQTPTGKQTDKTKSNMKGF

[4] = target: CDK7/Cyclin H/MNAT1 (Homo sapiens) (UniProt P51946+P50613+P51948); experiment: Inhibition of recombinant full length C-terminal human His-tagged CDK7/cyclin H/N-terminal MAT1 expressed in baculovirus expression system at 5 uM using Cdk7/9 peptide as substrate after 3 hrs by kinase-glo luminescent assay relative to control
[5] = target: T3, Cyclin-dependent kinase 2 (Homo sapiens, UniProt P24941); experiment: Inhibition of CDK2 (unknown origin) after 3 hrs by kinase-glo luminescent assay relative to control
[6] = target: CDK7/Cyclin H/MNAT1 (Homo sapiens, UniProt P50613); experiment: Inhibition of recombinant full length C-terminal human His-tagged CDK7/cyclin H/N-terminal MAT1 expressed in baculovirus expression system using Cdk7/9 peptide as substrate after 3 hrs by kinase-glo luminescent assay relative to control
Method in brief: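 CDK7 used at 5 ng/μL with 100 μM Cdk7/9 peptide substrate in CKI buffer (40 mM Tris, 10 mM MgCl2, 0.5 mM DTT, 0.1 mg/mL BSA, pH 7.5). ATP start at final 5 μM, 30 °C for 3 h, Kinase-Glo luminescence read-out.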

[7] = target: T4, Casein kinase I isoform delta (Homo sapiens, UniProt P48730); experiment: Inhibition of recombinant N-terminal human GST-tagged CK1delta (1 to 294 residues) expressed in Escherichia coli at 5 uM using RKKKAEpSVASLTSQCSYSS peptide as substrate after 3 hrs by kinase-glo luminescent assay relative to control
Target sequence in this assay (P48730 whole entry, looked up, the tested form may be a part, canonical isoform): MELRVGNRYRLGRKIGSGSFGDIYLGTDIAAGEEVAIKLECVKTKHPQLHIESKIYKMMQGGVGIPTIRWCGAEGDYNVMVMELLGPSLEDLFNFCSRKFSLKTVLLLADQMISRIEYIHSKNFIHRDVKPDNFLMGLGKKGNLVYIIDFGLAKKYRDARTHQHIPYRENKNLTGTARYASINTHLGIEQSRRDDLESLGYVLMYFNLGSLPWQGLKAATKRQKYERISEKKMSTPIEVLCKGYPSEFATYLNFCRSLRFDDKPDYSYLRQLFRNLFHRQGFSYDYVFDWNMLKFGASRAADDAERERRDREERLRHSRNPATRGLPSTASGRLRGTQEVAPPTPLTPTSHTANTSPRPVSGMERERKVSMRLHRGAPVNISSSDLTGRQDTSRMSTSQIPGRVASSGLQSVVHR

[8] = tested on: Mus musculus; experiment: Modulation of circadian rhythms in C57BL/6J mouse assessed as lengthening of time period of circadian behavior at 15 mM administered via infusion using osmotic pump by passive infrared sensor analysis; type: functional
Method in brief: (§2)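 Male C57BL/6J mice, 8 weeks old, entrained to 12 h light:12 h dark and then released into constant darkness. Drug infused continuously into the lateral ventricle by osmotic mini-pump via a stereotaxic cannula (0.2 mm anterior, 1.4 mm lateral, 2.2 mm deep). Artificial cerebrospinal fluid infusion served as control, with buffer infusion afterwards. Movement recorded each minute by passive infrared sensor to derive period.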

[9] = target: T4, Casein kinase I isoform delta; experiment: Inhibition of recombinant N-terminal human GST-tagged CK1delta (1 to 294 residues) expressed in Escherichia coli using RKKKAEpSVASLTSQCSYSS peptide as substrate after 3 hrs by kinase-glo luminescent assay relative to control
Method in brief: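 CKI buffer: 40 mM Tris, 10 mM MgCl2, 0.5 mM DTT, 0.1 mg/mL BSA, pH 7.5. Compound added first (final 5% DMSO), then ATP to a final 5 μM. Incubated 30 °C for 3 h; remaining ATP read by Kinase-Glo luminescence.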
Target sequence in this assay (P48730 whole entry, the tested form may be a part, canonical isoform): as the sequence (P48730 whole entry, looked up, the tested form may be a part, canonical isoform) above

[10] = target: T3, Cyclin-dependent kinase 2; experiment: Inhibition of CDK2 (unknown origin) at 5 uM after 3 hrs by kinase-glo luminescent assay relative to control
[11] = tested on: Mus musculus; experiment: Modulation of circadian rhythms in C57BL/6J mouse assessed as lengthening of time period of circadian behavior at 5 mM administered via infusion using osmotic pump by passive infrared sensor analysis; type: functional; method in brief: as §2
[12] = tested on: Mus musculus; experiment: Modulation of circadian rhythms in C57BL/6J mouse assessed as lengthening of time period of circadian behavior at 1 mM administered via infusion using osmotic pump by passive infrared sensor analysis; type: functional; method in brief: as §2
[13] = target: T2, Casein kinase I isoform alpha; experiment: Inhibition of recombinant full length human GST-tagged CK1apha expressed in baculovirus at 5 uM using peptide as substrate after 3 hrs by kinase-glo luminescent assay
Target sequence in this assay (P48729 2-337 limits assumed): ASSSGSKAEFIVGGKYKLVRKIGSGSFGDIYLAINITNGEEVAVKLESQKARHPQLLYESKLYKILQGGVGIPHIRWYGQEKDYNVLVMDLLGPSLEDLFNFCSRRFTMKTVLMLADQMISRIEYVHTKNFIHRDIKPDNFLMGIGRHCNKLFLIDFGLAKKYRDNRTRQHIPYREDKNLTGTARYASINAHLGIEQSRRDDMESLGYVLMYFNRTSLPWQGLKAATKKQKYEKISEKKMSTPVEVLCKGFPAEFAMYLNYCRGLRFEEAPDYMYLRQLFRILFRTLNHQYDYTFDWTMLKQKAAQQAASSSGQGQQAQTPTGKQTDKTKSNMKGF

[14] = target: T5, Mitogen-activated protein kinase 1 (Homo sapiens, UniProt P28482); experiment: Inhibition of N-terminal GST-tagged recombinant full-length human MAPK1 expressed in Escherichia coli using MBP1 as substrate after 3 hrs by kinase-glo luminescent assay relative to control
Method in brief: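 MAPK1 assayed as ERK2 at 1.5 ng/μL with 0.8 μg/μL MBP. ERK buffer: 50 mM Tris, 10 mM MgCl2, 0.5 mM DTT, 1 mM EGTA, pH 7.5. Compound at final 5% DMSO, then ATP (final 5 μM). Incubated 3 h at 30 °C; Kinase-Glo luminescence.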

[15] = target: T5, Mitogen-activated protein kinase 1; experiment: Inhibition of N-terminal GST-tagged recombinant full-length human MAPK1 expressed in Escherichia coli at 5 uM using MBP as substrate after 3 hrs by kinase-glo luminescent assay relative to control
[16] = tested on: Mus musculus; experiment: Modulation of circadian rhythms in C57BL/6J mouse assessed as lengthening of time period of circadian behavior at 3 mM administered via infusion using osmotic pump by passive infrared sensor analysis; type: functional; method in brief: as §2
[17] = target: Casein kinase I isoform epsilon (Homo sapiens) (UniProt P49674); experiment: Inhibition of CK1epsilon (unknown origin) at 5 uM relative to control
[18] = target: T4, Casein kinase I isoform delta; experiment: Inhibition of CK1delta (unknown origin) at 5 uM relative to control
Target sequence in this assay (P48730 whole entry, looked up, the tested form may be a part, canonical isoform): as the sequence (P48730 whole entry, looked up, the tested form may be a part, canonical isoform) above

[19] = target: SRSF protein kinase 2 (Homo sapiens) (UniProt P78362); experiment: Inhibition of SRPK2 (unknown origin) at 5 uM relative to control
[20] = target: Dual specificity protein kinase CLK2 (Homo sapiens) (UniProt P49760); experiment: Inhibition of CLK2 (unknown origin) at 5 uM relative to control
[21] = target: Cyclin-dependent kinase 7 (Homo sapiens) (UniProt P50613); experiment: Inhibition of CDK7 (unknown origin) at 5 uM relative to control
[22] = target: T2, Casein kinase I isoform alpha; experiment: Inhibition of CK1apha (unknown origin) at 5 uM relative to control
Target sequence in this assay (P48729 2-337 limits assumed): as the sequence (P48729 2-337 limits assumed) above

[23] = target: Cyclin-dependent kinase 6 (Homo sapiens) (UniProt Q00534); experiment: Inhibition of CDK6 (unknown origin) at 5 uM relative to control
[24] = tested on: Mus musculus; experiment: Reversible modulation of circadian rhythms in C57BL/6J mouse assessed as lengthening of time period of circadian behavior at 5 mM administered via infusion using osmotic pump followed buffer infusion by passive infrared sensor analysis; type: functional, organism-based; method in brief: as §2
[25] = target: T6, Casein kinase I isoform alpha-like (Homo sapiens) (UniProt Q8N752); experiment: Inhibition of CK1alpha-like protein (unknown origin) at 5 uM relative to control
T6 sequence (whole entry): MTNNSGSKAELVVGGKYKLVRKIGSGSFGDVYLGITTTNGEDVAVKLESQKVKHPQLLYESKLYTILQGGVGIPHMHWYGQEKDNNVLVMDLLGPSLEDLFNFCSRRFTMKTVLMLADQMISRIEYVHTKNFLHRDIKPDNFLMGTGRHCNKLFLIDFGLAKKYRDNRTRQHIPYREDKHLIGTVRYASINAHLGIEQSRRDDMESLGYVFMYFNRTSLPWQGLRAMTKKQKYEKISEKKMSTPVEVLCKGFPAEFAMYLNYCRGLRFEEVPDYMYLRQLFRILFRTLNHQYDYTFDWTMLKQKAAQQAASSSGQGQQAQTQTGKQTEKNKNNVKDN

[26] = target: SRSF protein kinase 1 (Homo sapiens) (UniProt Q96SB4); experiment: Inhibition of SRPK1 (unknown origin) at 5 uM relative to control

T5 sequence (P28482 whole entry): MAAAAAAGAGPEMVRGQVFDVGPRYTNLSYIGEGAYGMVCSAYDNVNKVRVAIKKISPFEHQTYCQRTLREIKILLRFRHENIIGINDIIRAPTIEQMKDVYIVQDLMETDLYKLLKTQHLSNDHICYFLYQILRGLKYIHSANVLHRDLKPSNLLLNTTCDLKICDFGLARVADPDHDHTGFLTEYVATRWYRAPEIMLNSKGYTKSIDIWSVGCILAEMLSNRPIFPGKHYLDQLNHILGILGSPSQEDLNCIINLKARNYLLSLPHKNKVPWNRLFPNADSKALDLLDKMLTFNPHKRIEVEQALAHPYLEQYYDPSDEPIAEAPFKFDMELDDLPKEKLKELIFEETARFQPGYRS
T1 sequence (P48729 whole entry, looked up, canonical isoform): as the sequence (P48729 whole entry, canonical isoform) above
T1 sequence (P48730 whole entry, looked up, canonical isoform): as the sequence (P48730 whole entry, looked up, the tested form may be a part, canonical isoform) above
Sequence of CDK7/Cyclin H/MNAT1 (P51946 whole entry): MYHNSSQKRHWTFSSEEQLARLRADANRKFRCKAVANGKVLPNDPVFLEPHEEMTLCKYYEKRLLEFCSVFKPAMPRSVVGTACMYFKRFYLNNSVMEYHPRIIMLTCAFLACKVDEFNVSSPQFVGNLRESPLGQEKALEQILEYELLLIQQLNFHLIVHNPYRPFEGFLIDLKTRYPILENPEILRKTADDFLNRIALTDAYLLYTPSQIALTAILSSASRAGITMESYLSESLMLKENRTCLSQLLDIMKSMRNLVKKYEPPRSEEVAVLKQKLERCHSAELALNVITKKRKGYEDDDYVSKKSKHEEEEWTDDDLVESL
Sequence of CDK7/Cyclin H/MNAT1 (P50613 whole entry): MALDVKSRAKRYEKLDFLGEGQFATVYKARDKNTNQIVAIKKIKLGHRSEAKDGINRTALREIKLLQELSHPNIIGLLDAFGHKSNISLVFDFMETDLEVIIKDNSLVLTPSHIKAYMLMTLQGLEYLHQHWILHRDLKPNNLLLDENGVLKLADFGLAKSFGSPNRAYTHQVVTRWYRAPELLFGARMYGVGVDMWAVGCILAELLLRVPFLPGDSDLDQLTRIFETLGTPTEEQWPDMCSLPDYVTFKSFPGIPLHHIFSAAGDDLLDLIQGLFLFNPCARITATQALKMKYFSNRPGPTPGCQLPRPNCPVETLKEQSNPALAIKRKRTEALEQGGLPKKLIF
Sequence of CDK7/Cyclin H/MNAT1 (P51948 whole entry, further chain): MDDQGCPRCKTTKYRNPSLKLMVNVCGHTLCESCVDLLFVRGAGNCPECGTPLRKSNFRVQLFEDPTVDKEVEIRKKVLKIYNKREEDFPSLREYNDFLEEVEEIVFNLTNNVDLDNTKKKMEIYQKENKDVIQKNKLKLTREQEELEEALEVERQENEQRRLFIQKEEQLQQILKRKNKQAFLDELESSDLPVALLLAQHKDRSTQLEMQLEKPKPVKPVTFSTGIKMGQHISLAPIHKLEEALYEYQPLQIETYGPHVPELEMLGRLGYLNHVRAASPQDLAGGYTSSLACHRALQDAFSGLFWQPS
Sequence of Cyclin-dependent kinase 7 (Homo sapiens) (P50613 whole entry, canonical isoform): as the sequence (P50613 whole entry) above
Sequence of Cyclin-dependent kinase 6 (Homo sapiens) (Q00534 whole entry, the tested form may be a part): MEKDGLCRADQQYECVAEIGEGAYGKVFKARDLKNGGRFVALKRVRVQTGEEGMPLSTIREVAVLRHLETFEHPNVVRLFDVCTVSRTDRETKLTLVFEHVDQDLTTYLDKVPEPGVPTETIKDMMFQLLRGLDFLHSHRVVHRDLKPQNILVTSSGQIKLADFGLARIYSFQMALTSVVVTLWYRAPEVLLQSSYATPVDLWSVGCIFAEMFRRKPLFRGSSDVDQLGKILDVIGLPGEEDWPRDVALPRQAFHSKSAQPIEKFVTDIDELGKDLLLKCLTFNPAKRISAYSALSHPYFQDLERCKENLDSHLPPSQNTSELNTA
Sequence of Dual specificity protein kinase CLK2 (Homo sapiens) (P49760 whole entry, looked up): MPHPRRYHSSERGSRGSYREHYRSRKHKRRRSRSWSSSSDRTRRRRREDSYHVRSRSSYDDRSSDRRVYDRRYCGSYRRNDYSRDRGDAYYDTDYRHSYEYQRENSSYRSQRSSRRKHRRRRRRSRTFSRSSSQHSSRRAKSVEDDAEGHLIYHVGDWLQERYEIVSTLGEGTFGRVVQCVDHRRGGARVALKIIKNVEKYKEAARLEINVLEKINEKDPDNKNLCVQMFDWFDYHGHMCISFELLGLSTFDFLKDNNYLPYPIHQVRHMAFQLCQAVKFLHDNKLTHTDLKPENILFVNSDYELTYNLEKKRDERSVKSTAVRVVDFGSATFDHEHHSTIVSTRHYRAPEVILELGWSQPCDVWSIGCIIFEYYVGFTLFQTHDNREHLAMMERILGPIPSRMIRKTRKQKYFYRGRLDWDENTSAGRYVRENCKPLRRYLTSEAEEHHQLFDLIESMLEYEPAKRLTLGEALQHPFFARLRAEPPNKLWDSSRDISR

CC(C)n1cnc2c(NCc3cccc(C(F)(F)F)c3)nc(NCCN)nc21
EC [1]: 5.23 µM
EC [2]: 0.58 µM

COc1nc(NCc2cccc(C(F)(F)F)c2)c2ncn(C(C)C)c2n1
EC [1]: 2.39 µM
EC [2]: 0.32 µM

CC(C)n1cnc2c(NCc3cccc(C(F)(F)F)c3)nc(N3CCC(O)CC3)nc21
EC [1]: 10.4 µM
EC [2]: 1.98 µM

CC(C)n1cnc2c(NCc3cccc(C(F)(F)F)c3)nc(N3CCCN(C)CC3)nc21
EC [1]: 5.8 µM
EC [2]: 0.68 µM

CC(C)n1cnc2c(NCc3cccc(C(F)(F)F)c3)nc(NCc3ccccc3)nc21
EC [1]: inactive
EC [2]: inactive

CC(C)n1cnc2c(NCc3cccc(C(F)(F)F)c3)nc(NC3CC3)nc21
EC [1]: 3.04 µM
EC [2]: 1.62 µM

CC[C@H](CO)Nc1nc(NCc2ccccc2)c2ncn(C(C)C)c2n1
EC [1]: 9 µM
EC [2]: 0.96 µM

CC(C)n1cnc2c(NCc3cccc(C(F)(F)F)c3)ncnc21
IC50 [3]: 12 µM
inhibition [4]: > 30%
IC50 [5]: 13 µM
IC50 [6]: 32 µM
inhibition [7]: > 30%
Time [8]: 0.15 h
IC50 [9]: 12 µM
inhibition [10]: > 30%
Time [11]: 0.1 h
Time [12]: 0.05 h
inhibition [13]: > 30%
EC [1]: 3.4 µM
IC50 [14]: 59 µM
EC [2]: 0.39 µM
inhibition [15]: > 30%
Time [16]: 0.1 h

CCCCOc1nc(NCc2cccc(C(F)(F)F)c2)c2ncn(C(C)C)c2n1
EC [1]: 23.4 µM
EC [2]: 6.39 µM

CC(C)n1cnc2c(NCc3cccc(C(F)(F)F)c3)nc(NCCN3CCOCC3)nc21
EC [1]: 9.33 µM
EC [2]: 1.65 µM

CC(C1CC1)n1cnc2c(OCc3cccc(C(F)(F)F)c3)nc(NCCN(C)C)nc21 (centres undefined)
EC [1]: inactive
EC [2]: inactive

CC(C)n1cnc2c(NCc3cccc(C(F)(F)F)c3)nc(N3CCN(C)CC3)nc21
EC [1]: 3.66 µM
EC [2]: 0.9 µM

CC(C1CC1)n1cnc2c(NCc3cccc(C(F)(F)F)c3)nc(NCCN(C)C)nc21 (centres undefined)
inhibition [17]: > 50%
IC50 [3]: 1.8 µM
inhibition [4]: Active
IC50 [5]: 37 µM
inhibition [18]: > 50%
IC50 [6]: 2.4 µM
inhibition [19]: Active
inhibition [20]: Active
inhibition [7]: Active
Time [8]: 0.15 h
IC50 [9]: 3.6 µM
inhibition [21]: > 50%
Time [11]: 0.15 h
inhibition [22]: > 50%
inhibition [13]: Active
EC [1]: 0.32 µM
IC50 [14]: 850 µM
inhibition [23]: > 50%
EC [2]: 0.022 µM
Activity [24]: Active
inhibition [25]: > 50%
inhibition [26]: Active

CC(C)Oc1nc(NCc2cccc(C(F)(F)F)c2)c2ncn(C(C)C)c2n1
EC [1]: 2.75 µM
EC [2]: 0.39 µM

CC(C)n1cnc2c(NCc3cccc(C(F)(F)F)c3)nc(NCCN(C)C)nc21
EC [1]: 0.9 µM
EC [2]: 0.09 µM

CC(=O)N1CCN(c2nc(NCc3cccc(C(F)(F)F)c3)c3ncn(C(C)C)c3n2)CC1
EC [1]: 5.7 µM
EC [2]: 1.03 µM

CC(C1CC1)n1cnc2c(N(C)Cc3cccc(C(F)(F)F)c3)nc(NCCN(C)C)nc21 (centres undefined)
EC [1]: inactive
EC [2]: inactive

CC[C@H](CO)Nc1nc(NCc2cccc(C(F)(F)F)c2)c2ncn(C(C)C)c2n1
EC [1]: 3.76 µM
EC [2]: 0.38 µM

CC(C1CC1)n1cnc2c(NCc3cccc(C(F)(F)F)c3)ncnc21 (centres undefined)
EC [1]: 0.9 µM
EC [2]: 0.09 µM

COCC1CCCN1c1nc(NCc2cccc(C(F)(F)F)c2)c2ncn(C(C)C)c2n1 (centres undefined)
EC [1]: inactive
EC [2]: inactive

From ChEMBL document CHEMBL4422662, “Chemical Control of Mammalian Circadian Behavior through Dual Inhibition of Casein Kinase Iα and δ” (J Med Chem, 2019)
